Source: PubChem
An excerpt weighted towards active compounds, which were near 3% of everything screened.
UBC13 inh = blocks human UBC13 polyubiquitin chain formation; hit rate 0.47% among 330,000; TR-FRET; inhibition, % at 20 µM; P61088; in the data active = inhibition above about 45%, passing the limit was not always enough
Target sequence (P61088 whole entry, looked up): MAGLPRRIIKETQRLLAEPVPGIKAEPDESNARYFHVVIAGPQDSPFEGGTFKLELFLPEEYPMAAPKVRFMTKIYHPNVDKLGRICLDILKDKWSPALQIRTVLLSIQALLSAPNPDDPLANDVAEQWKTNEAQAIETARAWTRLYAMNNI
SENP6 inh = blocks the human protease SENP6 | Q9GZR1 | Recombinant SENP6 catalytic domain, aminoluciferin luminescence | inhibition, % at 10 µM | hit rate 1.8% among 330,000;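 active = inhibition above about 50% at the single tested dose, limit read from the data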;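 note: plate controls were DMSO wells with enzyme for no effect and DMSO wells lacking enzyme for full effect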
SENP8 block-1 = SENP8 (human) protease inhibition; Q96LD8; recombinant SENP8, Nedd8 substrate fluorescence; inhibition, % at 20 µM; hit rate 0.64% among 360,000; AID 602440; in the data active = inhibition mostly above about 40%, no sharp cut-off; inactive = mostly below about 27%
Target sequence (Q96LD8 whole entry, looked up): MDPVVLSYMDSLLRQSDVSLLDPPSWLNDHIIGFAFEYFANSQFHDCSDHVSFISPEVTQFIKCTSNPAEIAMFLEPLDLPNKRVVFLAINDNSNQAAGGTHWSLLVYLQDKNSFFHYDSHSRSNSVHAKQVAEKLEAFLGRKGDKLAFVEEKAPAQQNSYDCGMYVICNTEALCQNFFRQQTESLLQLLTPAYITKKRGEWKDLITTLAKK
SENP7 block = SENP7 protease inhibition; recombinant SENP7, Z-RLRGG-aminoluciferin luminescence, 40 min; inhibition, % at 5 µM; hit rate 1.5% among 330,000;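 active = inhibition above about 50% at the single test dose, limit read from the data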;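 note: plate controls were DMSO with enzyme for no effect and no enzyme buffer wells for full effect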
SENP8 block-2 = SENP8 protease inhibition. AID 2540. Q96LD8. hit rate 1.2% among 330,000. inhibition, % at 10 µM. purified SENP8, Z-RLRGG-aminoluciferin cleavage, luminescence; in the data active = inhibition above about 50%
Apaf1 inhib = human Apaf-1 inhibition; AID 489030; inhibition, % at 20 µM; hit rate 0.71% among 330,000; reconstituted apoptosome caspase-3 activity, DEVD-Rh110 fluorescence; active = inhibition of at least 40% at 20 µM;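 note: plate controls were DMSO wells for no effect and DEVD-CHO caspase inhibitor wells for full effect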
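Assay system: Apoptosome proteins | Medium: pH 7.5 Hepes buffer with CHAPS, BSA, DTT | Also added: Cytochrome c and DEVD-Rh110 substrate | Times: 30 min plus 50 min, RT | Detection: Rhodamine 110 fluorescence at Ex 480/Em 540 nm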
SENP8 conf = confirmation of human SENP8 protease inhibitors. purified SENP8, Nedd8-AMC/pro-Nedd8 cleavage fluorescence, 30 min. hit rate 15% among 1,400. AID 624319. inhibition, % at 25 µM. shares compounds with SENP8 block-1; in the data active = inhibition mostly above about 39%, no sharp cut-off; inactive = mostly below about 34%
Active calls of the source: *.

For O=C(CSc1nc2ccccc2c(=O)n1-c1cccc(C(F)(F)F)c1)NC1CC1 the results were UBC13 inh -5.1, SENP6 inh 31.9, SENP8 block-1 15.9, SENP7 block 0.8, SENP8 block-2 -9.6 and Apaf1 inhib -1.9.
CC(=O)C1=C(C)NC2(O)c3ccccc3C(=O)C12O (centres undefined) was read as UBC13 inh -5.8, SENP6 inh 4.2, SENP8 block-1 65.6*, SENP7 block 4.0, SENP8 block-2 5.9, Apaf1 inhib -0.1 and SENP8 conf 53.3*.
c1ccc(/N=C2\N=C(Nc3ccccn3)c3ccccc32)nc1 was read as UBC13 inh 4.5, SENP6 inh 29.4, SENP8 block-1 42.1*, SENP7 block 5.8, SENP8 block-2 7.0, Apaf1 inhib -17.2 and SENP8 conf 8.1.
Cc1cc(NC(=O)CCC(=O)N(Cc2ccco2)C(C(=O)NC2CCCC2)c2ccccc2C)no1 (centres undefined) was read as UBC13 inh 7.3, SENP6 inh -17.8, SENP8 block-1 59.8*, SENP7 block -5.1, SENP8 block-2 -5.0, Apaf1 inhib 4.4 and SENP8 conf 27.3.
COCCN1Cc2cccc(C(=O)NCc3cccs3)c2C1=O was read as UBC13 inh 5.4, SENP6 inh -4.1, SENP8 block-1 42.0*, SENP7 block -5.7, SENP8 block-2 -1.9, Apaf1 inhib -19.8 and SENP8 conf 5.6.
`Cc1cc(C)cc(C(=O)NCC(=O)OC(C)C(=O)N(C)c2ccccc2)c1` (centres undefined) gave UBC13 inh 3.8, SENP6 inh -15.2, SENP8 block-1 2.3, SENP7 block -0.7, SENP8 block-2 -3.5 and Apaf1 inhib -4.6.
For Cc1ccc(S(=O)(=O)N[C@H](C(=O)OCC(=O)NC(=O)c2cccn2C)C(C)C)cc1 the results were SENP8 block-1 -0.4.
For Cc1ccc(NC(=O)CCC(=O)N/N=C/c2ccc([N+](=O)[O-])o2)cc1C the results were UBC13 inh -2.6, SENP6 inh -1.6, SENP8 block-1 62.8*, SENP7 block 9.4, SENP8 block-2 1.5, Apaf1 inhib -17.3 and SENP8 conf 11.7.
`CCOC(=O)Nc1ccc(NC(=O)c2ccccc2F)cc1` gave UBC13 inh 5.4, SENP6 inh -1.6, SENP8 block-1 5.4, SENP7 block -3.4, SENP8 block-2 -7.8 and Apaf1 inhib -13.0.
For COc1ccccc1N1CCN(c2ccc3ccccc3n2)CC1 the results were UBC13 inh -1.2, SENP6 inh 35.9, SENP8 block-1 -217.2, SENP7 block 22.1, SENP8 block-2 19.5 and Apaf1 inhib 16.6.
COc1ccc(O)cc1 was read as UBC13 inh -2.2, SENP6 inh -1.3, SENP8 block-1 48.0*, SENP7 block -1.8, SENP8 block-2 6.8, Apaf1 inhib -11.3 and SENP8 conf 6.3.
Cc1nc(CS(=O)(=O)c2ccccn2)sc1C(=O)NNC(=O)c1c(F)cccc1Cl was read as UBC13 inh 0.7, SENP6 inh 0.6, SENP8 block-1 42.4*, SENP7 block 6.7, SENP8 block-2 -0.4, Apaf1 inhib 20.9 and SENP8 conf 13.7.
`CNc1ccc(/C=C2\COc3ccccc3C2=O)cc1[N+](=O)[O-]` gave UBC13 inh -33.2, SENP6 inh -7.7, SENP8 block-1 50.2*, SENP7 block -18.3, SENP8 block-2 -6.4, Apaf1 inhib 12.1 and SENP8 conf 14.3.
Screening Cc1ccccc1N=C1N=C(N)c2ccccc21 returned UBC13 inh 1.3, SENP6 inh 4.1, SENP8 block-1 8.6, SENP7 block 1.8, SENP8 block-2 13.4 and Apaf1 inhib 7.0.
CCOCCOc1cc(NCc2ccccc2)c2ncn(C(C)C)c2c1 was read as SENP8 block-1 40.1* and SENP8 conf 79.6*.
Screening OCCNCc1cc(Br)ccc1OCc1ccc(Cl)cc1Cl returned SENP8 block-1 41.6* and SENP8 conf 10.6.
